Source: ChEMBL document CHEMBL1134309, “O-Phosphonatomethylcholine, its analogues, alkyl esters, and their biological activity” (J Med Chem, 2001)

Key:
[1] = system: DU-145; assay: In vitro cytotoxic activity against prostate carcinoma (DU-145) cells assayed by inhibition of [3H]-labeled thymidine incorporation; type: functional, cell-based; details: Homo sapiens
Outline: (§1)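 Human tumour lines in 10% FBS medium (HT-29 and MES-SA in McCoy's 5a; NCI-H460 in RPMI 1640; DU-145 in MEM/Earle's), 37 °C, 5% CO2. Trypsin/EDTA-harvested, plated at 1 × 10⁴ cells/well, attached ~4 h. Serial dilutions tested, 8 wells/concentration. [methyl-³H]thymidine, 0.25 μCi/well, added at 24 h, then 48 more h (72 h total). Cells Triton-lysed, filter-harvested, counted. IC50 is the average of 3–5 determinations.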

[2] = system: MES-SA (Homo sapiens); assay: In vitro cytotoxic activity against uterine sarcoma (MES-SA) cells assayed by inhibition of [3H]-labeled thymidine incorporation
[3] = system: Lymphoma cell line; assay: Percent decrease of Lymphoma mass of animals treated with the compound; type: functional; parameters: scale not given: the % may be the effect or the level left
Outline: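 Male SD rats, 2 months old, ~300 g, 4 per group. 10⁶ SD lymphoma cells given s.c. to the right flank. From day 10, drug in PBS pH 7.2 (3 mL, 1 mg/mL) was injected once daily next to the tumour for 10 days; controls got PBS only. Rats were killed 24 h later and lymphomas weighed. Result is mean mass decrease versus controls.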

[4] = system: HT-29; assay: In vitro cytotoxic activity against colon adenocarcinoma (HT-29) cells assayed by inhibition of [3H]-labeled thymidine incorporation; type: functional, cell-based; details: Homo sapiens; outline: as §1
[5] = system: NCI-H460; assay: In vitro cytotoxic activity against nonsmall cell lung carcinoma (NCI-H460) cells assayed by inhibition of [3H]-labeled thymidine incorporation; type: functional, cell-based; details: Homo sapiens; outline: as §1
[6] = system: HT-29; assay: In vitro cytotoxic activity against colon adenocarcinoma (HT-29) cells assayed by inhibition of [3H]-labeled thymidine incorporation; Not calculable; type: functional, cell-based, Homo sapiens; outline: as §1
[7] = system: MES-SA (Homo sapiens); assay: In vitro cytotoxic activity against uterine sarcoma (MES-SA) cells assayed by inhibition of [3H]-labeled thymidine incorporation; Not calculable
[8] = system: DU-145; assay: In vitro cytotoxic activity against prostate carcinoma (DU-145) cells assayed by inhibition of [3H]-labeled thymidine incorporation; Not calculable; type: functional, cell-based, Homo sapiens; outline: as §1
[9] = system: NCI-H460; assay: In vitro cytotoxic activity against nonsmall cell lung carcinoma (NCI-H460) cells assayed by inhibition of [3H]-labeled thymidine incorporation; Not calculable; type: functional, cell-based, Homo sapiens; outline: as §1

Compound | IC50 [1] [µM] | IC50 [2] [nM] | Activity [3] [%] | IC50 [4] [nM] | IC50 [5] [µM] | IC50 [6] | IC50 [7] | IC50 [8] | IC50 [9]
CCCCCCCCCCCCCCCCOP(=O)([O-])COCC[N+](C)(C)C | 17.2 | 2110 | 41 | 4760 | 15.7 |  |  |  | 
CCCCCCCCCCCCCCCOP(=O)([O-])COCC[N+](C)(C)C | 19.9 | 9590 |  |  | 18 | Not calculable |  |  | 
CCCCCCCCCCCCOP(=O)([O-])COCC[N+](C)(C)C | 133 |  |  |  | 138 | Not calculable | Not calculable |  | 
CCCCCCCCCCCCCCOP(=O)([O-])COCC[N+](C)(C)C |  |  | 30 | 12200 | 40.3 |  | Not calculable | Not calculable | 
CCCCCCCCCCOP(=O)([O-])COCC[N+](C)(C)C |  |  |  |  |  | Not calculable | Not calculable | Not calculable | Not calculable
Nc1ccn([C@@H]2O[C@H](CO)[C@@H](O)C2(F)F)c(=O)n1 [GEMCITABINE] | 0.0356 | 9.2 |  | 3 | 0.0078 |  |  |  | 
CCCCCCCCCCCCCCCCOP(=O)([O-])OCC[N+](C)(C)C [MILTEFOSINE] | 24.9 | 5350 |  | 6150 | 6.62 |  |  |  | 
CC(=O)O[C@H]1C(=O)[C@@]2(C)[C@H]([C@H](OC(=O)c3ccccc3)[C@]3(O)C[C@H](OC(=O)[C@H](O)[C@@H](NC(=O)c4ccccc4)c4ccccc4)C(C)=C1C3(C)C)[C@]1(OC(C)=O)CO[C@@H]1C[C@@H]2O [PACLITAXEL] |  | 0.04 |  | 0.16 | 0.00014 |  |  |  | 
CC[C@]1(O)C[C@H]2CN(CCc3c([nH]c4ccccc34)[C@@](C(=O)OC)(c3cc4c(cc3OC)N(C=O)[C@H]3[C@@](O)(C(=O)OC)[C@H](OC(C)=O)[C@]5(CC)C=CCN6CC[C@]43[C@@H]65)C2)C1 [VINCRISTINE] | 0.00112 | 0.02 |  | 0.01 | 0.00013 |  |  |  | 
